# Measured values published in ChEMBL document CHEMBL1156306, “Discovery, biological evaluation, and structure-activity relationship of amidine based sphingosine kinase inhibitors” (J Med Chem, 2010).
# Active and inactive are the calls of the source. No cut-off for these calls is given here.
# Experiments:
# [1] = biological target: T1, Sphingosine kinase 2 (Mus musculus) (UniProt Q9JIA7); assay: Ratio of Ki to Km for mouse recombinant SPHK2 expressed in baculovirus-infected Sf9 cells
# T1 sequence (whole entry): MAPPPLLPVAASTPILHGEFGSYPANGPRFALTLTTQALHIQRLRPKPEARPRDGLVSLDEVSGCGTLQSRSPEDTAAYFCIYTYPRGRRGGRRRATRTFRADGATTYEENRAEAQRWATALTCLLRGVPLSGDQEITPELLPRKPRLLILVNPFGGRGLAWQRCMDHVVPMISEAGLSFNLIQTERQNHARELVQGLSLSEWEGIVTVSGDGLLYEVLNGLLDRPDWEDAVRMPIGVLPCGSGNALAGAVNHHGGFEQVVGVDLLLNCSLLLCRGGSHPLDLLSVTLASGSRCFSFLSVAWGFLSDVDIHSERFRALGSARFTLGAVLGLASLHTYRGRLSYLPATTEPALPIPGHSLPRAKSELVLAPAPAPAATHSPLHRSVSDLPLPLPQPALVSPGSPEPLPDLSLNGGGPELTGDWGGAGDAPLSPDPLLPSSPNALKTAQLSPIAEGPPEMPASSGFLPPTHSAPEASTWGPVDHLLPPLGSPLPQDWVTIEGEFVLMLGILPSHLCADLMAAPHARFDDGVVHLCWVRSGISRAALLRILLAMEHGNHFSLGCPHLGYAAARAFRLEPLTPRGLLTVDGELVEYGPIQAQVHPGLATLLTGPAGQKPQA
# [2] = biological target: T1, Sphingosine kinase 2 (Mus musculus); assay: Inhibition of mouse recombinant SPHK2 expressed in baculovirus-infected Sf9 cells in presence of sphingosine
# Summary of the method: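 Enzyme source was a 10,000 × g supernatant of Sf9 cells infected for 72 h with baculovirus encoding mouse SphK2, using 2–3 μg protein per assay. Sphingosine phosphorylation conditions were as in an earlier report.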
# [3] = biological target: Sphingosine kinase 1 (Homo sapiens) (UniProt Q9NYA1); conditions: Sf9
# Sphingosine kinase 1 (Homo sapiens), sequence (Q9NYA1 whole entry): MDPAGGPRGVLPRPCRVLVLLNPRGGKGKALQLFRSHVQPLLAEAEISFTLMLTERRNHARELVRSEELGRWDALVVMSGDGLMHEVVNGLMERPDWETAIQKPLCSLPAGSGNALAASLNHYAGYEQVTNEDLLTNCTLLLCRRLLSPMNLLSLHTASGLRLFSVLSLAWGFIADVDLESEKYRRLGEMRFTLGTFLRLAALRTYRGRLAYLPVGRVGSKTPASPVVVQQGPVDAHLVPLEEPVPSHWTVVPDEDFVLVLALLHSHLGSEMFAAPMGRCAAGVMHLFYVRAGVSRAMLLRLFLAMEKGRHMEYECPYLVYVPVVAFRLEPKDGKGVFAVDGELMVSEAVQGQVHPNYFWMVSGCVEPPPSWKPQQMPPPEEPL
# [4] = biological target: Protein kinase C alpha type (Homo sapiens) (UniProt P17252); assay: Inhibition of PKCalpha up to 10 uM
# Summary of the method: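 Compound tested at protein kinase C α at concentrations up to 10 μM.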
# [5] = biological target: T2, Diacylglycerol kinase delta (Homo sapiens) (UniProt Q16760); assay: Inhibition of DAGdelta1 up to 100 uM
# T2 sequence (whole entry): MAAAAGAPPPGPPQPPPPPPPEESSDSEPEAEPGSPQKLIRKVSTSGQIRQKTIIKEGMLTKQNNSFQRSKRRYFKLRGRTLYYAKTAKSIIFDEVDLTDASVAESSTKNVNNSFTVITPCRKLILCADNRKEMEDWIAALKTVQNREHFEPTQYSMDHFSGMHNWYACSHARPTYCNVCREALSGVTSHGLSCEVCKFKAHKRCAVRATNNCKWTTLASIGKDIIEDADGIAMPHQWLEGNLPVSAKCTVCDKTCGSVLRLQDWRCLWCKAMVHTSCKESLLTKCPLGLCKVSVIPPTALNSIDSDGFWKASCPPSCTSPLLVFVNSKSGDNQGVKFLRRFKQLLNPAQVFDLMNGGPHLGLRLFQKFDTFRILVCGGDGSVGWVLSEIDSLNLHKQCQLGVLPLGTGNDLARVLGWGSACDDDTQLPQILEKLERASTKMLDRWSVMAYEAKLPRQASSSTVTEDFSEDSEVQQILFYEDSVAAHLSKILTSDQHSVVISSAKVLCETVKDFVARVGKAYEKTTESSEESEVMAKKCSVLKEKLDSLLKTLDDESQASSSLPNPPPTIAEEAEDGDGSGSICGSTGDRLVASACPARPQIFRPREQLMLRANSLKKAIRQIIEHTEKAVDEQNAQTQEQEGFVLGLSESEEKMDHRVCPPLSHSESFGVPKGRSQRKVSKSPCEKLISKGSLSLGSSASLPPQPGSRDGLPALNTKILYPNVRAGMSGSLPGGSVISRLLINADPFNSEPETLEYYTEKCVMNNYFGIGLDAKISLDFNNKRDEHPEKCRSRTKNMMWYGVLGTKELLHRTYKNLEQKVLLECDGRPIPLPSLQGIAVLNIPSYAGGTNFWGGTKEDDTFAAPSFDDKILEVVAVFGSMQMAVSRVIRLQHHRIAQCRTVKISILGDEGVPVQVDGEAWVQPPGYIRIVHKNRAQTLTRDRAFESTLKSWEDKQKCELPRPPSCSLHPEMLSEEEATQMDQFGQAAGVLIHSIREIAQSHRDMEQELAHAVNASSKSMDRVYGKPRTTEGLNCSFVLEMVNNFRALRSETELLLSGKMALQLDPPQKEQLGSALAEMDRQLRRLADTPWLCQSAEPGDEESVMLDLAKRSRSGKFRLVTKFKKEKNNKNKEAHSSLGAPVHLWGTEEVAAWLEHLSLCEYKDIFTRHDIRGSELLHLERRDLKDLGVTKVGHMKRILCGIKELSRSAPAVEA
# Summary of the method: (§1)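 Recombinant diacylglycerol kinases (γ, δ1, ζ) tested with compound at concentrations up to 100 μM.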
# [6] = biological target: Diacylglycerol kinase gamma (Homo sapiens) (UniProt P49619); assay: Inhibition of DAGgamma up to 100 uM
# Diacylglycerol kinase gamma (Homo sapiens), sequence (P49619 whole entry): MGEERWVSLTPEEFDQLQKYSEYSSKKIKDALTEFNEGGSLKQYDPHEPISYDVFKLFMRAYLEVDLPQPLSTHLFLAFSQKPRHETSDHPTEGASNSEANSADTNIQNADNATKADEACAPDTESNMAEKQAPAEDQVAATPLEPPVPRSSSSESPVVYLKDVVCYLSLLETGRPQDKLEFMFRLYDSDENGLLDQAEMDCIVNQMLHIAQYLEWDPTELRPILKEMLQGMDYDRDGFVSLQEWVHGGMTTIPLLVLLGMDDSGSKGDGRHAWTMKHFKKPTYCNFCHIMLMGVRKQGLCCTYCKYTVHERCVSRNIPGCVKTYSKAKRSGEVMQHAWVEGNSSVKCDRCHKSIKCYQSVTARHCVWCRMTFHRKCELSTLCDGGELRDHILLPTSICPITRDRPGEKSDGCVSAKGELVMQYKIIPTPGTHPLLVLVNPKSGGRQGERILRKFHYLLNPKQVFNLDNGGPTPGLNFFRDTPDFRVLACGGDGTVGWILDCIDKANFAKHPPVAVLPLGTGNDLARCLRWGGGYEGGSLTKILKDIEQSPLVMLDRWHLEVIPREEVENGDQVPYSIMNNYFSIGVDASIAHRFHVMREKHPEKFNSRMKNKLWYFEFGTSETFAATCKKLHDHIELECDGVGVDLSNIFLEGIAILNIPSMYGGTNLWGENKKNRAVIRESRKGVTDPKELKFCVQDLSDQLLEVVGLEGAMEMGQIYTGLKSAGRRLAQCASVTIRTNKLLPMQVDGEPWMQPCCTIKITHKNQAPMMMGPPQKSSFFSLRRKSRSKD
# Summary of the method: as §1
# [7] = biological target: T3, Sphingosine kinase 2 (Rattus norvegicus) (UniProt A6JB73); assay: Inhibition of [32P]S1P/FBS-stimulated SPHK2 in rat VSMC after 12 hrs relative to control
# T3 sequence (whole entry): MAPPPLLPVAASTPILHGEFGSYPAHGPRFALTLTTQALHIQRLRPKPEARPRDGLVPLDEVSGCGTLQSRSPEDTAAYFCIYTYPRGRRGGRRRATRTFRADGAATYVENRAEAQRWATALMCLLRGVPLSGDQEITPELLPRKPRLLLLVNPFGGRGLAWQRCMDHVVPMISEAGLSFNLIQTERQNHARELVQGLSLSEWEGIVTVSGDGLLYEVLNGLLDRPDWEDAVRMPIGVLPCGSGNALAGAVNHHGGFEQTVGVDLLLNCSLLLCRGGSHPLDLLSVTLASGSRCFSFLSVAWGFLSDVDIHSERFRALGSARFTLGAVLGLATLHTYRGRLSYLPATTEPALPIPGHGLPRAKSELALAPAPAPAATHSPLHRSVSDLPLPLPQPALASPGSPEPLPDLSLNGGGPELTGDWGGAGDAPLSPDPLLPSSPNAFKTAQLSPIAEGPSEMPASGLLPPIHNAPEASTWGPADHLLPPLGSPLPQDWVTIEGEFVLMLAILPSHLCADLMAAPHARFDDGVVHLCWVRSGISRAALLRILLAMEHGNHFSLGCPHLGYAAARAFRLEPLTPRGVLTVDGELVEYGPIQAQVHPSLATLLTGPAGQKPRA
# Summary of the method: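 Rat aortic VSMC stimulated with 10% FBS for 0, 3, 6 and 12 h. SphK2 activity measured as [32P]-S1P formation, N=3.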
# [8] = Cytotoxicity against rat VSMC assessed as cell viability at 10 uM by microscopical analysis
# VSMC [9] = assay: Inhibition of FBS-induced SPHKk1 mRNA level in rat VSMC after 4 hrs by RT-PCR; format: functional
# Summary of the method: (§2)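 Rat aortic VSMC stimulated with 10% FBS for 4 h. Total RNA extracted with Trizol and reverse-transcribed. Sphk1 and Sphk2 mRNA measured by quantitative real-time PCR and normalized to 18S rRNA, N=3.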
# [10] = Inhibition of FBS-induced cell proliferation of rat VSMC after 24 hrs by BrdU incorporation assay; format: functional, cell-based
# Summary of the method: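 Rat aortic VSMC pretreated with compound for 30 min, then stimulated with 10% FBS for 24 h. Proliferation measured by BrdU incorporation (10 μM BrdU) using an immuno-absorbance read-out, dose-response, N=6.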
# VSMC [11] = assay: Inhibition of FBS-induced intracellular concentration of S1P in rat VSMC; format: functional, cell-based
# [12] = Cytotoxicity against rat VSMC assessed as cell viability at 0.1 to 100 uM; format: cell-based; conditions: in the assay text read “0.001 to 100 uM” for “0.1 to 100 uM”
# Summary of the method: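 Rat aortic vascular smooth muscle cells, cultured in vitro, exposed to compound across 0.001–100 μM. Cytotoxic response read with the MultiTox-Fluor fluorescence assay, using 20 μM cyclosporine A as reference, N=3.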
# VSMC [13] = assay: Inhibition of serum-induced cell proliferation of rat VSMC
# VSMC [14] = assay: Inhibition of FBS-induced SPHKk2 mRNA level in rat VSMC after 4 hrs by RT-PCR; format: functional, cell-based
# Summary of the method: as §2
SMILES,Ratio [1],Ki [2] [µM],Ki [3] [µM],other results
CCCCCCCCCCc1ccc(C(=O)NC2(C(=N)N)CC2)cc1,0.8,4,5,–
CCCCCCCCCCCCCCc1ccc(C(=O)NC2(C(=N)N)CC2)cc1,6.4,32,10,–
CCCCCCCCCCc1ccc(NC(=O)C2(C(=N)N)CC2)cc1,0.8,4,3,–
CCCCCCCCc1ccc(C(=O)N[C@@H](C)C(=O)O)cc1,> 20,> 100,> 100,–
CCCCCCCCc1ccc(C(=O)NCC(=N)N)cc1,12,60,> 100,–
CCCCCCCCCCCCCCCCc1ccc(C(=O)NC2(C(=N)N)CC2)cc1,2,10,36,–
CCCCCCCCCCCCCCc1ccc(NC(=O)C2(C(=N)N)CC2)cc1,> 20,> 100,8.4,–
CCCCCCCCc1ccc(C(=O)N[C@@H](C)C(N)=O)cc1,> 20,> 100,> 100,–
CCCCCCCCc1ccc(C(=O)N[C@H](C)C(=N)N)cc1,5,25,> 100,–
CCCCCCCCCCCCc1ccc(C(=O)NC2(C(=N)N)CC2)cc1,0.1,0.5,0.2,inhibition [4]: inactive; inhibition [5]: inactive; inhibition [6]: inactive
CCCCCCCCCCCCc1ccc(NC(=O)C2(C(=N)N)CC2)cc1,1.2,6,0.3,inhibition [4]: inactive; inhibition [5]: inactive; inhibition [6]: inactive
CCCCCCCCCCCCCCCCc1ccc(NC(=O)C2(C(=N)N)CC2)cc1,> 20,> 100,30,–
CCCCCCCCc1ccc(C(=O)NC2(C(=N)N)CC2)cc1,4.6,23,25,–
CCCCCCCCc1ccc(C(=O)N[C@@H](C)C(=N)N)cc1.Cl,4,20,55,inhibition [7]: inactive; Activity [8]: Non-toxic; inhibition (VSMC [9]): inactive; EC50 [10]: 10 µM; inhibition (VSMC [11]): Active; Activity [12]: Non-toxic; inhibition (VSMC [13]): Active; inhibition (VSMC [14]): inactive
